Measured values taken from ChEMBL document CHEMBL4813913, “In vitro identification of imidazo[1,2-a]pyrazine-based antileishmanial agents and evaluation of L. major casein kinase 1 inhibition” (Eur J Med Chem, 2021).

Key:
[1] = Cytotoxicity against mouse RAW264.7 cells assessed as reduction in cell growth measured after 48 hrs by SYBR Green 1 dye based fluorescence assay
Summary of the method: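 RAW 264.7 cells seeded at 100,000 cells/well in DMEM with 10% FBS, 24 h at 37 °C, 5% CO₂. Two-fold serial dilutions, final 49 nM–100 μM, for 48 h. Growth read by SYBR Green I. CC50 by nonlinear regression. Miltefosine reference; untreated cells as growth control.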

Leishmania major = experiment: Antileishmanial activity against amastigote stage of Leishmania major (MHOM/IL/81/BNI) infected in BALB/c mouse peritoneal macrophages assessed as reduction in parasitic proliferation measured after 4 days by MayGrunwald-Giemsa stain based microscopic method; type: functional, organism-based; details: Peritoneal macrophage, 96 h
Summary of the method: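 BALB/c peritoneal macrophages on glass slides, 1.5×10⁵ cells/mL in RPMI 1640 with 15% FBS, 24 h attachment. Infected with stationary-phase promastigotes (1.5×10⁶/mL) for 24 h at 37 °C, 5% CO₂. Washed, then exposed 4 days to 100, 10, 1, 0.1 μM (DMSO ≤1% final). Methanol-fixed, May-Grunwald-Giemsa stained, amastigotes counted in 100 macrophages per duplicate well. IC50 from amastigotes/macrophage. Run twice.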

[2] = Selectivity index, ratio of CC50 for human MRC5 cells to IC50 for amastigote stage of Leishmania infantum (MHOM/FR/2008/LEM5700) infected in mouse RAW264.7 cells; type: toxicity, cell-based; details: read-out: Ratio CC50/IC50
Summary of the method: (§1)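 Selectivity index is CC50 on RAW 264.7 or MRC-5 cells divided by IC50 on intracellular amastigotes.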

[3] = Selectivity index, ratio of CC50 for mouse RAW264.7 cells to IC50 for amastigote stage of Leishmania infantum (MHOM/FR/2008/LEM5700) infected in mouse RAW264.7 cells; type: toxicity, cell-based; details: read-out: Ratio CC50/IC50; summary of the method: as §1
[4] = Selectivity index, ratio of CC50 for human MRC5 cells to IC50 for amastigote stage of Leishmania amazonensis (MHOM/BR/73/M2269) infected in mouse RAW264.7 cells; type: toxicity, cell-based; details: read-out: Ratio CC50/IC50; summary of the method: as §1
[5] = Cytotoxicity against human MRC5 cells assessed as reduction in cell viability measured after 96 hrs by resazurin assay; type: cell-based
Summary of the method: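 Human MRC-5 fibroblasts grown in RPMI 1640 with 10% FBS. Exposed to 100, 10 and 1 μM in triplicate for 96 h. Then 10 μL of 700 μM resazurin added for 4 h and fluorescence read. Value is the mean of triplicates.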

[6] = Selectivity index, ratio of CC50 for mouse RAW264.7 cells to IC50 for amastigote stage of Leishmania major (MHOM/IL/81/BNI) infected in BALB/c mouse peritoneal macrophages; type: toxicity; details: read-out: Ratio CC50/IC50; summary of the method: as §1
[7] = Selectivity index, ratio of CC50 for human MRC5 cells to IC50 for amastigote stage of Leishmania braziliensis (MHOM/BR/75/M2903b) infected in mouse RAW264.7 cells; type: toxicity, cell-based; details: read-out: Ratio CC50/IC50; summary of the method: as §1
Leishmania donovani = experiment: Antileishmanial activity against amastigote stage of Leishmania donovani (MHOM/ET/67/HU3) infected in mouse RAW264.7 cells assessed as reduction in parasitic proliferation measured by SYBR Green 1 dye based fluorescence assay; type: functional, organism-based; details: MHOM/ET/67/HU3, RAW264.7
Summary of the method: (§2)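 RAW 264.7 macrophages seeded at 100,000 cells/well in DMEM with 10% heat-inactivated FBS, 24 h at 37 °C, 5% CO₂. Infected with plateau-phase promastigotes (parasite:macrophage 16:1) for 24 h. Compounds serially diluted, final 391 nM–100 μM. Amastigote viability read by SYBR Green I after lysis and 3 freeze-thaw cycles. IC50 by nonlinear regression against excipient-treated controls. Miltefosine reference.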

Leishmania amazonensis = experiment: Antileishmanial activity against amastigote stage Leishmania amazonensis (MHOM/BR/73/M2269) infected in mouse RAW264.7 cells assessed as reduction in parasitic proliferation measured by SYBR Green 1 dye based fluorescence assay; type: functional, organism-based; details: MHOM/BR/73/M2269, RAW264.7; summary of the method: as §2
Leishmania braziliensis = experiment: Antileishmanial activity against amastigote stage of Leishmania braziliensis (MHOM/BR/75/M2903b) infected in mouse RAW264.7 cells assessed as reduction in parasitic proliferation measured by SYBR Green 1 dye based fluorescence assay; type: functional, organism-based; summary of the method: as §2
[8] = Selectivity index, ratio of CC50 for mouse RAW264.7 cells to IC50 for amastigote stage of Leishmania donovani (MHOM/ET/67/HU3) infected in mouse RAW264.7 cells; type: toxicity, cell-based; details: read-out: Ratio CC50/IC50; summary of the method: as §1
[9] = Selectivity index, ratio of CC50 for mouse RAW264.7 cells to IC50 for amastigote stage of Leishmania amazonensis (MHOM/BR/73/M2269) infected in mouse RAW264.7 cells; type: toxicity, cell-based; details: read-out: Ratio CC50/IC50; summary of the method: as §1
Leishmania infantum = experiment: Antileishmanial activity against amastigote stage of Leishmania infantum (MHOM/FR/2008/LEM5700) infected in mouse RAW264.7 cells assessed as reduction in parasitic proliferation measured by SYBR Green 1 dye based fluorescence assay; type: functional, organism-based; details: MHOM/FR/2008/LEM5700, RAW264.7; summary of the method: as §2
[10] = Selectivity index, ratio of CC50 for human MRC5 cells to IC50 for amastigote stage of Leishmania major (MHOM/IL/81/BNI) infected in BALB/c mouse peritoneal macrophages; type: toxicity; details: read-out: Ratio CC50/IC50; summary of the method: as §1
[11] = Selectivity index, ratio of CC50 for mouse RAW264.7 cells to IC50 for amastigote stage of Leishmania braziliensis (MHOM/BR/75/M2903b) infected in mouse RAW264.7 cells; type: toxicity, cell-based; details: read-out: Ratio CC50/IC50; summary of the method: as §1
[12] = Selectivity index, ratio of CC50 for human MRC5 cells to IC50 for amastigote stage of Leishmania donovani (MHOM/ET/67/HU3) infected in mouse RAW264.7 cells; type: toxicity, cell-based; details: read-out: Ratio CC50/IC50; summary of the method: as §1

CCCCCCCCCCCCCCCCOP(=O)([O-])OCC[N+](C)(C)C [MILTEFOSINE]
CC50 at 48 h [1]: 43 µM
IC50 (Leishmania major): 1.44 µM
selectivity ratio [2]: 12.4
selectivity ratio [3]: 14.5
selectivity ratio [4]: 8.7
CC50 at 96 h [5]: 36.8 µM
selectivity ratio [6]: 29.9
selectivity ratio [7]: 4.4
IC50 (Leishmania donovani): 1.83 µM
IC50 (Leishmania amazonensis): 4.22 µM
IC50 (Leishmania braziliensis): 8.33 µM
selectivity ratio [8]: 23.5
selectivity ratio [9]: 10.2
IC50 (Leishmania infantum): 2.96 µM
selectivity ratio [10]: 25.5
selectivity ratio [11]: 5.2
selectivity ratio [12]: 20.1
